Converted amounts (≈) assume the structure as drawn. The source made the active and inactive calls. No cut-off for these calls is given here.
Assays:
DNA [1] = assay: Binding affinity to DNA isolated from HEK293 cells assessed as change in ellipticity at 262 nm at 15 to 180 uM by circular dichroism method; assay type: ADME, cell-free; conditions: human
DNA [2] = assay: Inhibition of ethidium bromide binding to Staphylococcus aureus DNA at pH 6 to 8 by fluorescence assay; assay type: nucleic-acid assay
In short: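 S. aureus genomic DNA (10 µM) with EtBr (5 µM) in 10 mM NaP pH 7, 10 mM NaCl and 1% DMSO, at 25 and 37 °C. Titrated with compound from 2.5 to 100 µM. Excitation 480 nm, emission scanned 520–700 nm, corrected for inner filter. Stern–Volmer analysis, triplicates. Variants: pH 6–8, or NaCl raised to 50 and 200 mM.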

DNA [3] = assay: Binding affinity to Staphylococcus aureus DNA assessed as change in B-DNA structure by circular dichroism method; assay type: nucleic-acid assay
In short: (§1)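 Genomic DNA isolated from overnight cultures of each strain. Titrated with compound from 15 to 60 µM in a 10 mm quartz cuvette. CD spectra recorded from 230 to 500 nm at 100 nm/min; ellipticity followed at 320 nm.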

Escherichia coli = assay: Antibacterial activity against Escherichia coli MTCC1916 by broth microdilution assay; assay type: functional
In short: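 Broth microdilution per CLSI; 5×10^5 cfu/mL bacteria in LB broth; compounds from DMSO stocks, final DMSO under 0.6%, with DMSO control. Plates incubated at the strain's recommended growth temperature and time; growth read as OD600.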

DNA [4] = assay: Binding affinity to Staphylococcus aureus DNA assessed as appearance of induced CD up to 60 uM by circular dichroism method; assay type: nucleic-acid assay; in short: as §1
Staphylococcus aureus = assay: Induction of morphological changes in Staphylococcus aureus assessed as unchanged population at 3.5 uM measured after 2 hrs by flow cytometric analysis (reference value: 90.4%); assay type: functional
Calf thymus DNA = assay: Binding affinity to calf thymus DNA assessed as change in B-DNA structure at 265 nm by circular dichroism method; assay type: nucleic-acid assay; conditions: Bos taurus
DNA [5] = assay: Binding affinity to Escherichia coli pBR322 DNA assessed as height of DNA at 0.5:1 to 3:1 compound to DNA ratio by atomic force microscopic analysis; assay type: nucleic-acid assay
In short: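 Supercoiled pBR322 plasmid treated with compound at [compound]:[DNA bp] ratios of 0.5:1, 1:1, 1.5:1, 2:1 and 3:1. Imaged by atomic force microscopy, with DNA height measured and compared against untreated plasmid.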

HEK293 = assay: Cytotoxicity against HEK293 cells measured after 24 hrs by MTT assay; assay type: cell-based; conditions: Homo sapiens, HEK293, 24 h
In short: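 HEK 293 cells, 4000/well, seeded overnight in DMEM + 10% FBS at 37°C in CO2; compound dose series for 24 h (final DMSO <0.5%, DMSO-only control). MTT at 1 mg/mL final for 3 h, formazan dissolved in DMSO, absorbance 595 nm; IC50 from triplicate OD data.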

Question: With `CN(C)CCCNc1nc2cc([N+](=O)[O-])ccc2nc1NCc1ccc(C(F)(F)F)cc1` as the molecule, how does the Activity (DNA [1]) read?
Answer: Active

Question: And the inhibition (DNA [2])?
Answer: Active

Question: What about the Activity (DNA [3]) of the same molecule?
Answer: Dose-dependent effect

Question: What about the MIC (Escherichia coli) of the same molecule?
Answer: 3.36 µg/mL (≈ 7.49 µM)

Question: What about the Activity (DNA [4]) of the same molecule?
Answer: Active

Question: What about the Activity (Staphylococcus aureus) of the same molecule?
Answer: 86.3%

Question: What about the Activity (Calf thymus DNA) of the same molecule?
Answer: Dose-dependent effect

Question: And the Activity (DNA [5])?
Answer: 0.32 to 1.3 nm

Question: What about the IC50 (HEK293) of the same molecule?
Answer: 5.66 µg/mL (≈ 12.6 µM)

Reference: ChEMBL document CHEMBL4373710, “DNA Structural Alteration Leading to Antibacterial Properties of 6-Nitroquinoxaline Derivatives” (J Med Chem, 2019)
